Assay [1] deals with T1, Steroid 17-alpha-hydroxylase/17,20 lyase (Homo sapiens, UniProt P05093).
T1 sequence (P05093 whole entry): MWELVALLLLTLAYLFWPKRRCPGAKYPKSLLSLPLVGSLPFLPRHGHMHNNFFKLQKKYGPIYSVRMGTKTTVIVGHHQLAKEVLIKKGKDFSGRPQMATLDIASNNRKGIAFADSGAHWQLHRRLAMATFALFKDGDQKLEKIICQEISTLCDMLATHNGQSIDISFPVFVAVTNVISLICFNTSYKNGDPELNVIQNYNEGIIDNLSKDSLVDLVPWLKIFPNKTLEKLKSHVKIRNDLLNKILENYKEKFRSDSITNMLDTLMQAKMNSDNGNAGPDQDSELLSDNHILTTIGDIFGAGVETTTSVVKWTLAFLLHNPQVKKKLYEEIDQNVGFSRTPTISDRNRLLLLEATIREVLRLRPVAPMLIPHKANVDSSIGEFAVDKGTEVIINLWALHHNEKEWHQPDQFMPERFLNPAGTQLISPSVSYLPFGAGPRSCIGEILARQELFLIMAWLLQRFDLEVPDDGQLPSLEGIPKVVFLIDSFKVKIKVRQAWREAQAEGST
Briefly: Inhibition of human testicular steroid 17-alpha-hydroxylase. In outline:
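Human testicular microsomes (from orchidectomy testes, stored −70 °C, diluted in 0.1 M phosphate buffer; ca. 90 μg protein) incubated with [7-³H]pregnenolone (400 nM), NADPH-generating system and four to five inhibitor concentrations, pH 7.4, under oxygen, 5 min, 34 °C. Reverse-phase HPLC with radioactivity counting; hydroxylase activity from conversion to 17α-hydroxypregnenolone plus DHEA. IC50 by nonlinear regression; duplicates, repeated at least once.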

The target in assay [2] is T1, Steroid 17-alpha-hydroxylase/17,20 lyase. The assay can be described thus: Inhibition of human testicular C17,20-lyase, cytochrome P450 17A1; No inhibition.

We go through 24 compounds from ChEMBL document CHEMBL1129373, “Synthesis and evaluation of pregnane derivatives as inhibitors of human testicular 17 alpha-hydroxylase/C17,20-lyase” (J Med Chem, 1996).

Consider `C[C@]12CC[C@H](O)CC1=CCC1C2CC[C@]2(C)/C(=N/N)CCC12` (stereo partly specified), for which, in assay [1] (read-out: IC50), the half-inhibitory concentration (IC50) is 6.48 µM.

As to `C[C@@H](C=O)C1CCC2C3CCC4=CC(=O)CC[C@]4(C)C3CC[C@@]21C` (stereo partly specified), in assay [1] (read-out: IC50), the IC50 came out at 0.23 µM. `CC(=O)C1=CCC2C3CCC4=CC(=O)CC[C@]4(C)C3CC[C@]12C` (stereo partly specified): in assay [1] (read-out: IC50), the 50% inhibitory concentration (IC50) came out at 1.77 µM. For `C/C(=N/O)C1CCC2C3CC=C4C[C@@H](O)CC[C@]4(C)C3CC[C@]12C` (stereo partly specified), the IC50 in assay [1] (read-out: IC50) is 0.53 µM. For `C=CC1CCC2C3CC=C4C[C@@H](O)CC[C@]4(C)C3CC[C@]12C` (stereo partly specified), in assay [1] (read-out: IC50), the concentration for half-maximal inhibition (IC50) worked out at 2.88 µM. As for `C/C(C#N)=C1/CCC2C3CCC4=CC(=O)CC[C@]4(C)C3CC[C@]12C` (stereo partly specified), the half-inhibitory concentration (IC50) in assay [1] (read-out: IC50) is 1.22 µM.

For the compound `C/C(=N/O)C1=CCC2C3CC=C4C[C@@H](O)CC[C@]4(C)C3CC[C@]12C` (stereo partly specified), in assay [1] (read-out: IC50), the IC50 is 0.016 µM.

With `C[C@]12CCC3C(CC=C4C[C@@H](O)CC[C@@]43C)C1CCC2[C@]1(C)CO1` (stereo partly specified), the IC50 in assay [1] (read-out: IC50) turned out to be 0.73 µM. Take `C#C[C@]1(O)CCC2C3CCC4=CC(=O)CC[C@]4(C)C3CC[C@@]21C` (stereo partly specified): the IC50 result is reported as “Not Active” in assay [2] and “No inhibition” in assay [1]. Turning to `CC(=O)C1=CCC2C3CC=C4C[C@@H](O)CC[C@]4(C)C3CC[C@]12C` (stereo partly specified), the half-maximal inhibitory concentration (IC50) in assay [1] (read-out: IC50) stood at 0.51 µM.

Consider `C[C@@H](C#N)C1CCC2C3CCC4=CC(=O)CC[C@]4(C)C3CC[C@@]21C` (stereo partly specified), for which, in assay [1] (read-out: IC50), the IC50 was determined as 1.1 µM.

Consider `C[C@]12CC[C@H](O)CC1=CCC1C2CC[C@]2(C)/C(=N/O)CCC12` (stereo partly specified), for which the IC50 in assay [1] (read-out: IC50) is 13.5 µM. For the compound `C[C@H](N)[C@H]1CC[C@H]2[C@@H]3CC=C4C[C@@H](O)CC[C@]4(C)[C@H]3CC[C@]12C`, the IC50 in assay [1] (read-out: IC50) was found to be 89.8 µM. Take `C/C(=N\N(C)C)C1=CCC2C3CC=C4C[C@@H](O)CC[C@]4(C)C3CC[C@]12C` (stereo partly specified): the concentration for half-maximal inhibition (IC50) in assay [1] (read-out: IC50) is 43.7 µM. On to `CC(O)C1CCC2C3CC=C4C[C@@H](O)CC[C@]4(C)C3CC[C@]12C` (stereo partly specified), for which, in assay [1] (read-out: IC50), the 50% inhibitory concentration (IC50) stood at 0.72 µM. As for `C/C(=N\N(C)C)C1CCC2C3CC=C4C[C@@H](O)CC[C@]4(C)C3CC[C@]12C` (stereo partly specified), the concentration for half-maximal inhibition (IC50) result in assay [2] was “Not Active”; in assay [1], “No inhibition”. `C[C@@H](O)[C@H]1CC[C@H]2[C@@H]3CCC4=CC(=O)CC[C@]4(C)[C@H]3CC[C@]12C`: in assay [1] (read-out: IC50), the concentration for half-maximal inhibition (IC50) came out at 2.84 µM.

`C[C@@H](O)C1CCC2C3CCC4=CC(=O)CC[C@]4(C)C3CC[C@@]21C` (stereo partly specified): the IC50 in assay [1] (read-out: IC50) is 0.49 µM. Take `C[C@@H](/C=N/O)[C@H]1CC[C@H]2[C@@H]3CCC4=CC(=O)CC[C@]4(C)[C@H]3CC[C@]12C`: in assay [1] (read-out: IC50), the IC50 was 5.98 µM. `C#CC1CCC2C3CC=C4C[C@@H](O)CC[C@]4(C)C3CC[C@]12C` (stereo partly specified): the IC50 in assay [1] (read-out: IC50) worked out at 3.56 µM. On to `C[C@@H](O)C1CCC2C3CC=C4C[C@@H](O)CC[C@]4(C)C3CC[C@@]21C` (stereo partly specified), for which, in assay [1] (read-out: IC50), the 50% inhibitory concentration (IC50) turned out to be 0.18 µM.

`C/C(=N\N)[C@H]1CC[C@H]2[C@@H]3CC=C4C[C@@H](O)CC[C@]4(C)[C@H]3CC[C@]12C`: in assay [1] (read-out: IC50), the concentration for half-maximal inhibition (IC50) amounted to 9.98 µM.

Turning to `C[C@@H](N)[C@H]1CC[C@H]2[C@@H]3CC=C4C[C@@H](O)CC[C@]4(C)[C@H]3CC[C@]12C`, the half-inhibitory concentration (IC50) in assay [1] (read-out: IC50) came to 9.8 µM.

As for `CN(C=O)C1CCC2C3CCC4=CC(=O)CC[C@]4(C)C3CC[C@@]21C` (stereo partly specified), the IC50 in assay [1] (read-out: IC50) came out at 0.8 µM.
